From ChEMBL document CHEMBL3044632, “Synthesis, crystal structure, and biological activity of 4-methyl-1,2,3-thiadiazole-containing 1,2,4-triazolo[3,4-b][1,3,4]thiadiazoles” (J Agric Food Chem, 2010) come the findings set out here.

Molecules are shown by their SMILES.

In one series the test system is Alternaria solani. As to the kind of experiment: Fungicide activity against Alternaria solani assessed as growth inhibition at 50 ug/mL at 24 to 26 degC measured after 2 days. In kind it is functional. As to conditions: 48 h, read-out: GI.
For the next series, the system named is Phytophthora infestans. As to the kind of experiment: Fungicide activity against Phytophthora infestans assessed as growth inhibition at 50 ug/mL at 24 to 26 degC measured after 2 days. It is filed as functional. Conditions: 48 h, read-out: GI.
The next series relates to Botrytis cinerea. As to the kind of experiment: Fungicide activity against Botryotinia fuckeliana assessed as growth inhibition at 50 ug/mL at 24 to 26 degC measured after 2 days. In kind it is functional. Conditions: 48 h, read-out: GI.
The test system of the next series is Thanatephorus cucumeris. The series is described as follows: Fungicide activity against Thanatephorus cucumeris assessed as growth inhibition at 50 ug/mL at 24 to 26 degC measured after 2 days. It is filed as functional. Conditions: 48 h, read-out: GI.
The test system of series [1] is Tobacco mosaic virus. The series is described as follows: Antiviral activity against Tobacco mosaic virus (TMV) infected leaves assessed as viral inhibition at 50 ug/mL at 25 degC for 72 hr. In kind it is functional. In short, it runs like this:
(§1)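 Systemic acquired resistance induction was assayed in a tobacco–TMV system. The antivirus inhibition ratio was calculated from the average number of viral lesions on inoculated leaves, relative to the corresponding control.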

The next series has as its system Fusarium oxysporum. The series is described as follows: Fungicide activity against Fusarium oxysporum assessed as growth inhibition at 50 ug/mL at 24 to 26 degC measured after 2 days. As to conditions: 48 h, read-out: GI. In kind it is functional.
Series [2] has as its system Botryosphaeria berengeriana. The series is described as follows: Fungicide activity against Botryosphaeria berengeriana assessed as growth inhibition at 50 ug/mL at 24 to 26 degC measured after 2 days. In kind it is functional. As to conditions: 48 h, read-out: GI.
Another series deals with Nicotiana tabacum. As to the kind of experiment: Phytotoxicity against Nicotiana tabacum (tobacco) plant at 50 to 500 ug/mL. It is filed as organism-based. Conditions: in vivo.
The subject of the next series is Mycosphaerella arachidis. As to the kind of experiment: Fungicide activity against Mycosphaerella arachidis assessed as growth inhibition at 50 ug/mL at 24 to 26 degC measured after 2 days. In kind it is functional. As to conditions: 48 h, read-out: GI.
Another series deals with Colletotrichum lagenaria. As to the kind of experiment: Fungicide activity against Colletotrichum lagenaria assessed as growth inhibition at 50 ug/mL at 24 to 26 degC measured after 2 days. As to conditions: 48 h, read-out: GI. In kind it is functional.
Another series deals with Fusarium graminearum. As to the kind of experiment: Fungicide activity against Fusarium graminearum assessed as growth inhibition at 50 ug/mL at 24 to 26 degC measured after 2 days. In kind it is functional. Conditions: 48 h, read-out: GI.
The subject of another series is Cercospora beticola. As to the kind of experiment: Fungicide activity against Cercospora beticola assessed as growth inhibition at 50 ug/mL at 24 to 26 degC measured after 2 days. In kind it is functional. Conditions: 48 h, read-out: GI.
The next series concerns Puccinia triticina. As to the kind of experiment: Fungicide activity against Puccinia triticina assessed as growth inhibition at 50 ug/mL at 24 to 26 degC measured after 2 days. In kind it is functional. As to conditions: 48 h, read-out: GI.
Series [3] has as its system Tobacco mosaic virus. As to the kind of experiment: Antiviral activity against Tobacco mosaic virus (TMV) infected leaves assessed as viral inhibition at 500 ug/mL at 25 degC for 72 hr. It is filed as functional. In a few lines: as §1
For series [4], the system named is Tobacco mosaic virus. As to the kind of experiment: Antiviral activity against Tobacco mosaic virus (TMV) infected leaves assessed as viral inhibition at 100 ug/mL at 25 degC for 72 hr. In kind it is functional. In a few lines:
as §1

In general, inhibition refers to the relative decrease from the control value, in per cent. With `Cc1nnsc1C1=NNC2SC(c3c(-c4ccccc4)noc3C)=NN12` (stereo not given), the inhibition of growth at 50 µg/mL in the series with Alternaria solani is 33.3%; with Phytophthora infestans it was 7.4%; in the series on Botrytis cinerea, 46.2%; in the series on Thanatephorus cucumeris, 25.4%; with Fusarium oxysporum it was 13.8%; in series [2] it was 8.9%. Besides, the inhibition of growth at 50 µg/mL in the series with Mycosphaerella arachidis worked out at 30%; in the series on Colletotrichum lagenaria it was 13.6%; in the series on Fusarium graminearum, 27.3%; with Cercospora beticola, 10%. Moreover, the inhibition at 50 µg/mL with Tobacco mosaic virus [1] was 14.6%. Moreover, the Activity result with Nicotiana tabacum is recorded as “Toxic”.
Take `COc1ccccc1C1=NN2C(c3snnc3C)=NNC2S1` (stereo not given): the inhibition of growth at 50 µg/mL in the series on Alternaria solani is 30%; in the series on Phytophthora infestans, 11.1%; in the series on Botrytis cinerea, 50%; in the series on Thanatephorus cucumeris, 32.8%; in the series on Fusarium oxysporum, 17.2%; in series [2] it was 24.4%. Further, the inhibition of growth at 50 µg/mL in the series on Mycosphaerella arachidis came out at 25%; in the series on Colletotrichum lagenaria it was 27.3%; in the series on Fusarium graminearum, 18.2%; with Cercospora beticola, 30%. Further, the inhibition at 50 µg/mL with Tobacco mosaic virus [1] stood at 40%. The Activity result in the series on Nicotiana tabacum is “Toxic”.
In the case of `Cc1nnsc1C1=NNC2SC(C(C)(C)C)=NN12` (stereo not given), the inhibition of growth at 50 µg/mL with Alternaria solani is 16.7%; in the series with Phytophthora infestans it was 14.7%; with Thanatephorus cucumeris, 56.7%; in the series with Fusarium oxysporum, 13.9%; in [2], 17.7%; with Mycosphaerella arachidis it was 36.4%. For the same molecule, the results for the inhibition of growth at 50 µg/mL in the series with Colletotrichum lagenaria, in the series on Cercospora beticola and in the series with Puccinia triticina were 5.88%, 23.8% and 26.3%, respectively. Moreover, the inhibition at 50 µg/mL with Tobacco mosaic virus [1] was 7.89%. Also, in the series on Nicotiana tabacum, the Activity entry was “Toxic”.
With `COc1cccc(C2=NN3C(c4snnc4C)=NNC3S2)c1` (stereo not given), the inhibition of growth at 50 µg/mL worked out at 23.3% in the series on Alternaria solani; 17.3% with Phytophthora infestans; 60.8% with Thanatephorus cucumeris; 19.4% in the series on Fusarium oxysporum; 45.2% in series [2]; 18.2% in the series with Mycosphaerella arachidis. For the same molecule, the inhibition of growth at 50 µg/mL in the series on Colletotrichum lagenaria turned out to be 0%; in the series with Cercospora beticola, 14.3%; in the series on Puccinia triticina it was 31.6%. In addition, in the series with Tobacco mosaic virus [1], the inhibition at 50 µg/mL came to 0%. Also, the Activity entry in the series on Nicotiana tabacum is on record as “Toxic”.
For the molecule `Cc1nnsc1C1=NNC2SC(/C=C/c3ccccc3)=NN12` (stereo not given), the inhibition of growth at 50 µg/mL with Alternaria solani was 31.3%; with Phytophthora infestans, 18.2%; in the series with Botrytis cinerea it was 81.8%; in the series on Thanatephorus cucumeris it was 33.3%; with Fusarium oxysporum, 9.1%; in [2], 40.5%. The inhibition of growth at 50 µg/mL in the series with Mycosphaerella arachidis was determined as 27.6%; with Colletotrichum lagenaria it was 26.9%; in the series with Fusarium graminearum it was 17.5%; in the series on Cercospora beticola it was 13.3%. Besides, the inhibition at 500 µg/mL in the series on Tobacco mosaic virus [3] was found to be 27.8%. The inhibition at 100 µg/mL in the series with Tobacco mosaic virus [4] came to 16.7%. In the series on Nicotiana tabacum, the Activity entry is “Toxic”.
Turning to `Cc1nnsc1C1=NNC2SC(c3ccc([N+](=O)[O-])cc3)=NN12` (stereo not given), the inhibition of growth at 50 µg/mL in the series with Alternaria solani was 26.7%; in the series on Phytophthora infestans, 22.2%; in the series on Botrytis cinerea, 60%; in the series with Thanatephorus cucumeris, 32.4%; in the series on Fusarium oxysporum, 20.9%; in series [2], 34.9%. The inhibition of growth at 50 µg/mL in the series with Mycosphaerella arachidis was determined as 30.8%; in the series with Colletotrichum lagenaria it was 13.8%; in the series with Fusarium graminearum, 11.9%; in the series on Cercospora beticola, 14.3%. Further, the inhibition at 500 µg/mL in the series on Tobacco mosaic virus [3] was determined as 52.9%. Besides, the inhibition at 100 µg/mL in the series with Tobacco mosaic virus [4] was 16.7%. The Activity result in the series on Nicotiana tabacum was “Toxic”.
Regarding `Cc1nnsc1C1=NNC2SC(c3cccc(F)c3)=NN12` (stereo not given), the inhibition of growth at 50 µg/mL in the series with Alternaria solani is 37.1%; with Phytophthora infestans it was 0%; with Botrytis cinerea it was 75%; in the series on Thanatephorus cucumeris, 32.8%; in the series on Fusarium oxysporum, 10%; in [2] it was 54.1%. Also, the inhibition of growth at 50 µg/mL with Mycosphaerella arachidis amounted to 23.5%; in the series on Colletotrichum lagenaria it was 0%; with Fusarium graminearum it was 40.5%; in the series with Cercospora beticola, 27.3%. In the series on Tobacco mosaic virus [3], the inhibition at 500 µg/mL amounted to 30.7%. In addition, the inhibition at 100 µg/mL with Tobacco mosaic virus [4] stood at 24.2%. In addition, the Activity entry in the series on Nicotiana tabacum was “Toxic”.
